Read-outs that look alike come from different tables or passages of the source. One block for each molecule: values may come before it.
Key:
[1] = molecular target: PCBP1–BolA2 complex (Homo sapiens, UniProt Q15365+Q9H3K6); test: Co-immunoprecipitation of PCBP1 with BolA2-Flag from HEK293 cell lysates; conditions: 1 mM DTT as alternative reducing agent instead of 5 mM GSH in IP buffer
[2] = molecular target: T1, PCBP1 KH3 domain (WT) (Homo sapiens, UniProt Q15365); test: Fe; type: binding; conditions: for Kd: read-out: KD of Fe(II) for wild-type KH3
Target sequence in this assay (Q15365 279-356 limits assumed): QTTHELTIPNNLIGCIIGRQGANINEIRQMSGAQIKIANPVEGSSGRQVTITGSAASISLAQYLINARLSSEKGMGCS

[3] = molecular target: PCBP1 KH3 domain C293S variant; test: Fe; type: binding, human; conditions: read-out: KD of Fe(II) for C293S KH3
Procedure, shortened: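 Fe(II) binding followed as the fall in apo-indicator absorbance (366 nm, shifting toward 325 nm on metal binding). KD from competition; means ± SD, n = 4 independent experiments.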

[4] = molecular target: T2, PCBP1 KH3 domain (Homo sapiens, UniProt Q15365); conditions: 100 μM 35S-GSH
[5] = molecular target: T2, PCBP1 KH3 domain; test: biochemical; conditions: 200 nM labeled KH3
[6] = molecular target: BolA2–KH3 complex (Homo sapiens, UniProt Q15365); test: biochemical
[7] = molecular target: T1, PCBP1 KH3 domain (WT); conditions: wild-type KH3, 100 μM 35S-GSH, +/- 100 μM FeSO4
Target sequence in this assay (Q15365 287-356 limits assumed): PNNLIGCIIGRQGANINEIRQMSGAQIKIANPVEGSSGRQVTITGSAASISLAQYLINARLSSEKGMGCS

[8] = molecular target: T2, PCBP1 KH3 domain; conditions: 10 μM Fe(II) versus no iron
[9] = cited from earlier work

T2 sequence (Q15365 279-356 limits assumed): as the sequence (Q15365 279-356 limits assumed) above
Sequence of PCBP1–BolA2 complex (Q15365 whole entry, the tested form may be a part): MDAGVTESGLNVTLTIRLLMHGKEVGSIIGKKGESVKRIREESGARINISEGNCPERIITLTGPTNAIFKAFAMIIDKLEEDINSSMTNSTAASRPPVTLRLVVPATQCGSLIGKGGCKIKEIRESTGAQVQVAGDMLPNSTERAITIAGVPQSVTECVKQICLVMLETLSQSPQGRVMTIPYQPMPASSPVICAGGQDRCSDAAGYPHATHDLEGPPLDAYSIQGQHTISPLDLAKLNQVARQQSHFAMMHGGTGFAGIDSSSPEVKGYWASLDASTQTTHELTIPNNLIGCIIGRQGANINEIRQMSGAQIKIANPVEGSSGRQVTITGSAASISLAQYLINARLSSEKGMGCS
Sequence of PCBP1–BolA2 complex (Q9H3K6 whole entry, the tested form may be a part): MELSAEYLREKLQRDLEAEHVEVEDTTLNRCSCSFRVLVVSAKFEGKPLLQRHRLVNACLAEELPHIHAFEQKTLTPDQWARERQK
Sequence of BolA2–KH3 complex (Q15365 279-356): as the sequence (Q15365 279-356 limits assumed) above
Sequence of BolA2–KH3 complex (Q9H3K6 whole entry partner, the tested form may be a part): as the sequence (Q9H3K6 whole entry, the tested form may be a part) above

stabilization of PCBP1–BolA2 complexes [1]: did not result in stabilization
SMILES: O[C@@H](CS)[C@@H](O)CS (racemic) [dithiothreitol]

fold increase of affinity of KH3 for Fe(II) by GSH ([2]; 5 mM GSH versus no GSH): ~ 5 fold
Kd ([2]; 0 mM GSH (absence of glutathione)): 4.2 ± 0.7 µM
Kd ([2]; 5 mM GSH): 0.8 ± 0.1 µM
Kd ([3]; 0 mM GSH): 16.4 ± 2.7 µM
Kd ([3]; 5 mM GSH): 9.4 ± 1.3 µM
SMILES: O=S(=O)([O-])[O-].[Fe+2] [Fe(II), FeSO4]

SMILES: N[C@@H](CCC(=O)N[C@@H](CS)C(=O)NCC(=O)O)C(=O)O [GSH, glutathione]
GSH binding of wild-type KH3 relative to control IPs [4]: 5 fold
Kd ([5]; KD of GSH for KH3, buffer containing 10 μM Fe(II) (FeSO4)): 80 ± 10 µM
Kd ([5]; apparent KD of GSH for KH3, buffers without iron): 390 ± 50 µM
Kd [6]: 86 ± 25 µM
increase of GSH binding in the presence of Fe(II) [7]: 2 fold
fold higher affinity of GSH for KH3 with iron [8]: ~5 fold

SMILES: [Mn+2] [manganese]
fold lower affinity for GSH than Fe(II) [9]: > 100 fold
